Measured values taken from ChEMBL document CHEMBL4138099, “Design, synthesis and biological evaluation of uncharged catechol derivatives as selective inhibitors of PTP1B” (Eur J Med Chem, 2017).
The source made the active and inactive calls. The rule behind the calls is not given here.

Key:
[1] = molecular target: T1, Tyrosine-protein phosphatase non-receptor type 1 (Homo sapiens, UniProt P18031); assay: Inhibition of recombinant GST-tagged PTP1B catalytic domain (1 to 321 residues) (unknown origin) expressed in Escherichia coli BL21(DE3) using pNPP as substrate after 30 mins by spectrophotometer
T1 sequence (P18031 whole entry): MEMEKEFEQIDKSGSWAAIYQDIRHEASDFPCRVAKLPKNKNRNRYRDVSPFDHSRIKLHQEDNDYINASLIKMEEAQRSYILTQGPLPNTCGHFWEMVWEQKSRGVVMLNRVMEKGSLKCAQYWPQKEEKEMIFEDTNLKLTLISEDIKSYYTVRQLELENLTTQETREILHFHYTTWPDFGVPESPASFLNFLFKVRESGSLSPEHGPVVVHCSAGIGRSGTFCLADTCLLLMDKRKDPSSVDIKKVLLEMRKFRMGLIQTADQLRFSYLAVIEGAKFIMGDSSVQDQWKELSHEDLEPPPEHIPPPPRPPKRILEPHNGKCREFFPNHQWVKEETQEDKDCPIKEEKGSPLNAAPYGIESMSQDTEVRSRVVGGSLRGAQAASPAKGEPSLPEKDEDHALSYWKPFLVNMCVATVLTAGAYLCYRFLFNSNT
Outline: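 Assay at 37 °C, pH 7.5, in 10 mM Tris-HCl, 25 mM NaCl, 1 mM EDTA and 2 mM DTT, with 4 mM pNPP and 60 nM PTP1B. Inhibitor was added from DMSO at final 100 to 0.01 µM, and the reaction was started with enzyme. After 30 min it was stopped with 1 N NaOH and read at 405 nm. IC50 came from a sigmoidal fit of relative activity versus concentration.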

[2] = molecular target: T2, Tyrosine-protein phosphatase non-receptor type 2 (Homo sapiens, UniProt P17706); assay: Inhibition of TCPTP (unknown origin) using pNPP as substrate after 30 mins by spectrophotometer
T2 sequence (P17706 whole entry): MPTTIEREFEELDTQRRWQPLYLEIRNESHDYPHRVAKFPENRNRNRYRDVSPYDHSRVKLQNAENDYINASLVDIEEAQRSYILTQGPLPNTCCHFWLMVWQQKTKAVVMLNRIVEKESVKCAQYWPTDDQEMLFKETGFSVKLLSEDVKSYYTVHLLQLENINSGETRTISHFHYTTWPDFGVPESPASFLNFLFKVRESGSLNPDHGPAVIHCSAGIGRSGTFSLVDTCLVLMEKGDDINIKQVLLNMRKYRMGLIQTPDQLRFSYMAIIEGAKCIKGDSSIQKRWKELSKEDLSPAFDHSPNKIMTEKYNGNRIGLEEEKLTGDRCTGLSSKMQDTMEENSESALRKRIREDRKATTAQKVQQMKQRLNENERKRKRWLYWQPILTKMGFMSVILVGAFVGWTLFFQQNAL

Homo sapiens = species on record: Homo sapiens; assay: Selectivity ratio of IC50 for TCPTP (unknown origin) to IC50 for recombinant GST-tagged PTP1B catalytic domain (1 to 321 residues) (unknown origin)
[3] = molecular target: T3, Tyrosine-protein phosphatase non-receptor type 1 (Homo sapiens) (UniProt P18031); assay: Inhibition of recombinant GST-tagged PTP1B catalytic domain (1 to 321 residues) (unknown origin) expressed in Escherichia coli BL21(DE3) at 1 mM using pNPP as substrate after 30 mins by spectrophotometric method relative to control
T3 sequence (whole entry): T1 sequence (P18031 whole entry)
Outline: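 PTP1B (60 nM) reacted with 4 mM pNPP at 37 °C and pH 7.5 in 10 mM Tris-HCl, 25 mM NaCl, 1 mM EDTA, 2 mM DTT. The compound was added from DMSO at 1% v/v. The reaction was started with enzyme and stopped with 1 N NaOH after 30 min. p-Nitrophenol was read at 405 nm, and activity was taken relative to control.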

[4] = molecular target: T4, Tyrosine-protein phosphatase non-receptor type 1 (Mus musculus) (UniProt P35821); assay: Inhibition of PTP1B in mouse C2C12 cells assessed as increase in insulin stimulated IRS-1 phosphorylation at 2 uM preincubated for 1 hr followed by 100 nM insulin addition measured after 30 mins by immunoblot method; assay type: cell-based
T4 sequence (whole entry): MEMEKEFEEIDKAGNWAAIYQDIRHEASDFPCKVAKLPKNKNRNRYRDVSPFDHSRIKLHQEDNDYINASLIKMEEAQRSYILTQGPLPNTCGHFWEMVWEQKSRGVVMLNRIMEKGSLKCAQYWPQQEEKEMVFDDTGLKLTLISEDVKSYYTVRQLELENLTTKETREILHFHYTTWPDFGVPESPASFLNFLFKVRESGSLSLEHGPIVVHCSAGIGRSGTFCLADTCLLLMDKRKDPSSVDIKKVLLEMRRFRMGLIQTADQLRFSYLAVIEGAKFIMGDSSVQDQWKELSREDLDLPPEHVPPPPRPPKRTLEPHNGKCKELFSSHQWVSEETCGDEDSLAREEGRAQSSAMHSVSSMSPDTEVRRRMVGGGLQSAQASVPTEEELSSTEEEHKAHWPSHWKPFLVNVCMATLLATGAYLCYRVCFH
Outline: (§1)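 C2C12 myoblasts were grown in DMEM with 10% fetal calf serum and differentiated to myotubes in 10% horse serum. Myotubes were serum-starved 24 h, then given inhibitor at 0.5–4 µM in serum-free DMEM and stimulated with 100 nM insulin for 30 min at 37 °C. RIPA lysates (10 µg protein) were immunoblotted for phospho-proteins, detected by ECL and quantified by densitometry.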

[5] = molecular target: T4, Tyrosine-protein phosphatase non-receptor type 1 (Mus musculus); assay: Inhibition of PTP1B in mouse C2C12 cells assessed as increase in insulin stimulated AKT phosphorylation at 2 uM preincubated for 1 hr followed by 100 nM insulin addition measured after 30 mins by immunoblot method; assay type: cell-based; outline: as §1
[6] = molecular target: T3, Tyrosine-protein phosphatase non-receptor type 1 (Homo sapiens); assay: Competitive inhibition of recombinant GST-tagged PTP1B catalytic domain (1 to 321 residues) (unknown origin) expressed in Escherichia coli BL21(DE3) at 1 to 4 uM using varying levels of pNPP as substrate after 30 mins by spectrophotometric method
Outline: (§2)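 PTP1B-catalysed pNPP hydrolysis read by absorbance of p-nitrophenol at 405 nm, run with pNPP at 0.5, 1.0, 2.0, 4.0 and 8.0 mM, with and without inhibitor. Inhibition mode was assigned from double-reciprocal (1/v) plots.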

[7] = molecular target: T4, Tyrosine-protein phosphatase non-receptor type 1 (Mus musculus); assay: Inhibition of PTP1B in mouse C2C12 cells assessed as increase in insulin stimulated IRbeta phosphorylation at 2 uM preincubated for 1 hr followed by 100 nM insulin addition measured after 30 mins by immunoblot method; assay type: cell-based; outline: as §1
[8] = molecular target: T3, Tyrosine-protein phosphatase non-receptor type 1 (Homo sapiens); assay: Competitive inhibition of recombinant GST-tagged PTP1B catalytic domain (1 to 321 residues) (unknown origin) expressed in Escherichia coli BL21(DE3) at 1 to 8 uM using varying levels of pNPP as substrate after 30 mins by spectrophotometric method; outline: as §2

Structure (SMILES) | IC50 [1] [µM] | also measured
COCCc1ccc(Oc2ccc(-c3cnc(-c4ccc(O)c(O)c4)o3)cc2)cc1 | 19.1 | 
O=C(CSc1nnc(-c2ccc(O)c(O)c2)o1)Oc1ccc(OCc2ccccc2)cc1 | 7.79 | 
Cc1ccc(Oc2ccc(C(=O)CSc3nnc(-c4ccc(O)c(O)c4)o3)cc2)cc1 | 3.89 | IC50 [2]: 8.73 µM; Ratio IC50 (Homo sapiens): 2.24
O=C(CSc1nnc(-c2ccc(O)c(O)c2)o1)Oc1ccc(C(F)(F)F)cc1 | 21.4 | 
O=Cc1ccc(O)c(O)c1 |  | inhibition [3]: 29%
Oc1ccc(-c2nnc(SCc3ccccc3)o2)cc1O | 31.6 | 
COc1ccc(Oc2ccc(-c3cnc(-c4ccc(O)c(O)c4)o3)cc2)cc1 | 6.92 | 
O=C(CSc1nnc(-c2ccc(O)c(O)c2)o1)Oc1ccccc1 | 8.09 | 
Cc1ccc(OC(=O)CSc2nnc(-c3ccc(O)c(O)c3)o2)cc1 | 4.74 | 
O=C(CSc1nnc(-c2ccc(O)c(O)c2)o1)Oc1ccc(Br)cc1 | 115 | 
COC(=O)CSc1nnc(-c2ccc(O)c(O)c2)o1 | 35.6 | 
CCOc1ccc(Oc2ccc(-c3cnc(-c4ccc(O)c(O)c4)o3)cc2)cc1 | 20.8 | 
COCCc1ccc(Oc2ccc(OC(=O)CSc3nnc(-c4ccc(O)c(O)c4)o3)cc2)cc1 | 22.8 | 
CC(C)(C)c1ccc(Oc2ccc(OC(=O)CSc3nnc(-c4ccc(O)c(O)c4)o3)cc2)cc1 | 10.5 | 
O=C(CSc1nnc(-c2ccc(O)c(O)c2)o1)Oc1ccc(Oc2ccccc2)cc1 | 9.33 | 
Oc1ccc(-c2ncc(-c3ccc(Oc4ccc(-c5ccccc5)cc4)cc3)o2)cc1O | 6.25 | IC50 [2]: 5.01 µM; Ratio IC50 (Homo sapiens): 0.8
Cc1ccc(Oc2ccc(-c3cnc(-c4ccc(O)c(O)c4)o3)cc2)cc1 | 0.807 | inhibition [8]: Active

Continued by falling IC50 [1], values first:

IC50 [1] [µM] | Structure (SMILES) | also measured
21.4 | O=C(CSc1nnc(-c2ccc(O)c(O)c2)o1)Oc1ccc(Oc2ccc(OCc3ccccc3)cc2)cc1 | 
17 | CCOc1ccc(Oc2ccc(OC(=O)CSc3nnc(-c4ccc(O)c(O)c4)o3)cc2)cc1 | 
15.5 | O=C(CSc1nnc(-c2ccc(O)c(O)c2)o1)c1ccccc1 | 
11 | CC(C)c1ccc(Oc2ccc(OC(=O)CSc3nnc(-c4ccc(O)c(O)c4)o3)cc2)cc1 | 
7.94 | CCOc1ccc(OC(=O)CSc2nnc(-c3ccc(O)c(O)c3)o2)cc1 | 
7.44 | CC(C)c1ccc(Oc2ccc(-c3cnc(-c4ccc(O)c(O)c4)o3)cc2)cc1 | 
6.02 | COc1ccc(OC(=O)CSc2nnc(-c3ccc(O)c(O)c3)o2)cc1 | IC50 [2]: > 100 µM; Ratio IC50 (Homo sapiens): > 16.6
3.6 | CCC(C)(C)c1ccc(Oc2ccc(-c3cnc(-c4ccc(O)c(O)c4)o3)cc2)cc1 | 
2.63 | Oc1ccc(-c2ncc(-c3ccc(Oc4ccccc4)cc3)o2)cc1O | 
0.487 | CC(C)(C)c1ccc(Oc2ccc(-c3cnc(-c4ccc(O)c(O)c4)o3)cc2)cc1 | inhibition [4]: Active; IC50 [2]: 13.3 µM; inhibition [5]: Active; inhibition [6]: Active; Ratio IC50 (Homo sapiens): 27.3; inhibition [7]: Active
